Calls of active or inactive are those of the source. The rule behind the calls is not given here.
Tests used:
MCF7 [1] = assay: Cell cycle arrest in human MCF7 cells assessed as accumulation at G1 phase at 4 uM after 24 hrs using propidium iodide staining by flow cytometry; assay type: functional
In short: (§1)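 MCF-7 cells were grown in DMEM with 10% fetal calf serum, penicillin and streptomycin, at 37 °C in 5% CO2. They were treated for 24 h at 2 and 4 µM, with DMSO-treated cells as controls. Cells were trypsinised, fixed in ice-cold 70% ethanol at 4 °C for 30 min, and RNaseA-treated at 37 °C for 30 min. Phases were read by flow cytometry.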

MCF7 [2] = assay: Cell cycle arrest in human MCF7 cells assessed as accumulation at G0 phase after 24 hrs using propidium iodide staining by flow cytometry; assay type: functional, cell-based; in short: as §1
MCF7 [3] = assay: Increase of cytosolic cytochrome c level in human MCF7 cells at 4 uM after 24 hrs by Western blot analysis; assay type: functional, cell-based
In short: (§2)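 MCF-7 cells were grown in DMEM with 10% FCS and penicillin/streptomycin at 37 °C in 5% CO2, then treated for 24 h. Cells were lysed in ice-cold RIPA buffer with protease inhibitors and NaF. Protein was measured by Bradford assay, and 30 µg per lane was run on 12% SDS-PAGE and transferred to PVDF. Antibody steps: primary at 4 °C overnight, HRP secondary 1:2000, chemiluminescent detection.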

MCF7 [4] = assay: Induction of apoptosis in human MCF7 cells assessed as increase of caspase 9 activation at 4 uM after 1 hr by fluorimetry based assay; assay type: functional, cell-based
MCF7 [5] = assay: Increase of PARP cleavage in human MCF7 cells at 2 uM after 24 hrs by Western blot analysis; assay type: functional, cell-based; in short: as §2
CCRF-CEM = assay: Growth inhibition of human CCRF-CEM cells after 24 hrs by MTT assay; assay type: functional
K562 = assay: Growth inhibition of human K562 cells after 24 hrs by MTT assay; assay type: functional; conditions: K562, 24 h
[6] = Growth inhibition of human […] cells after 24 hrs by MTT assay; assay type: functional
SR = assay: Growth inhibition of human SR cells after 24 hrs by MTT assay; assay type: functional
EKVX = assay: Growth inhibition of human EKVX cells after 24 hrs by MTT assay; assay type: functional
HOP-92 = assay: Growth inhibition of human HOP92 cells after 24 hrs by MTT assay; assay type: functional; conditions: HOP-92, 24 h
NCI-H226 = assay: Growth inhibition of human NCI-H226 cells after 24 hrs by MTT assay; assay type: functional; conditions: NCI-H226, 24 h
NCI-H23 = assay: Growth inhibition of human NCI-H23 cells after 24 hrs by MTT assay; assay type: functional; conditions: NCI-H23, 24 h
NCI-H322M = assay: Growth inhibition of human NCI-H322M cells after 24 hrs by MTT assay; assay type: functional
COLO 205 = assay: Growth inhibition of human COLO205 cells after 24 hrs by MTT assay; assay type: functional; conditions: COLO 205, 24 h
HCC 2998 = assay: Growth inhibition of human HCC2998 cells after 24 hrs by MTT assay; assay type: functional; conditions: HCC 2998, 24 h
HCT-116 = assay: Growth inhibition of human HCT116 cells after 24 hrs by MTT assay; assay type: functional; conditions: HCT-116, 24 h
KM12 = assay: Growth inhibition of human KM12 cells after 24 hrs by MTT assay; assay type: functional; conditions: KM12, 24 h
SW-620 = assay: Growth inhibition of human SW620 cells after 24 hrs by MTT assay; assay type: functional; conditions: SW-620, 24 h
SF-268 = assay: Growth inhibition of human SF268 cells after 24 hrs by MTT assay; assay type: functional; conditions: SF-268, 24 h
SF-539 = assay: Growth inhibition of human SF539 cells after 24 hrs by MTT assay; assay type: functional; conditions: SF-539, 24 h
U-251 = assay: Growth inhibition of human U251 cells after 24 hrs by MTT assay; assay type: functional; conditions: U-251, 24 h
LOX IMVI = assay: Growth inhibition of human LOXIMVI cells after 24 hrs by MTT assay; assay type: functional
Malme-3M = assay: Growth inhibition of human MALME-3M cells after 24 hrs by MTT assay; assay type: functional
M14 = assay: Growth inhibition of human M14 cells after 24 hrs by MTT assay; assay type: functional; conditions: M14, 24 h
UACC-62 = assay: Growth inhibition of human UACC62 cells after 24 hrs by MTT assay; assay type: functional; conditions: UACC-62, 24 h
IGROV-1 = assay: Growth inhibition of human IGROV1 cells after 24 hrs by MTT assay; assay type: functional; conditions: IGROV-1, 24 h
OVCAR-4 = assay: Growth inhibition of human OVCAR4 cells after 24 hrs by MTT assay; assay type: functional; conditions: OVCAR-4, 24 h
OVCAR-8 = assay: Growth inhibition of human OVCAR8 cells after 24 hrs by MTT assay; assay type: functional; conditions: OVCAR-8, 24 h
SK-OV-3 = assay: Growth inhibition of human SKOV3 cells after 24 hrs by MTT assay; assay type: functional; conditions: SK-OV-3, 24 h
786-0 = assay: Growth inhibition of human 786-0 cells after 24 hrs by MTT assay; assay type: functional; conditions: 786-0, 24 h
ACHN = assay: Growth inhibition of human ACHN cells after 24 hrs by MTT assay; assay type: functional
RXF 393 = assay: Growth inhibition of human RXF393 cells after 24 hrs by MTT assay; assay type: functional; conditions: RXF 393, 24 h
SN12C = assay: Growth inhibition of human SN12C cells after 24 hrs by MTT assay; assay type: functional
UO-31 = assay: Growth inhibition of human UO31 cells after 24 hrs by MTT assay; assay type: functional; conditions: UO-31, 24 h
NCI/ADR-RES = assay: Growth inhibition of human NCI/ADR-RES cells after 24 hrs by MTT assay; assay type: functional
MDA-MB-231 = assay: Growth inhibition of human MDA-MB-231 cells after 24 hrs by MTT assay; assay type: functional; conditions: MDA-MB-231, 24 h
[7] = Growth inhibition of human Hs 578T cells after 24 hrs by MTT assay; assay type: functional
BT-549 = assay: Growth inhibition of human BT549 cells after 24 hrs by MTT assay; assay type: functional; conditions: BT-549, 24 h
T47D = assay: Growth inhibition of human T47D cells after 24 hrs by MTT assay; assay type: functional
Nucleic Acid = assay: Inhibition of Escherichia coli pBR322 DNA cleavage at 16 uM after 16 hrs by RED100-restriction endonuclease digestion assay; assay type: nucleic-acid assay
In short: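 pBR322 DNA was preincubated with compound at final 2, 4, 8, 16 and 32 µM for 16 h at 37 °C. BamHI (10 U/µl) in BamHI buffer was then added for 2 h at 37 °C. Products were separated on agarose in 0.5× Tris–acetate EDTA at 80 V for 1 h and stained with ethidium bromide. Cut and uncut DNA served as controls.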

MCF7 [8] = assay: Cell cycle arrest in human MCF7 cells assessed as accumulation at G2/M phase at 4 uM after 24 hrs using propidium iodide staining by flow cytometry; assay type: functional; in short: as §1
MCF7 [9] = assay: Cell cycle arrest in human MCF7 cells assessed as accumulation at G1 phase at 2 uM after 24 hrs using propidium iodide staining by flow cytometry; assay type: functional; in short: as §1

COc1cc2c(cc1OCCCOc1ccc(-c3cc4ccccc4c4ccccc34)cc1)N=C[C@@H]1CCCN1C2=O
Activity (MCF7 [1]): 75.33%
Activity (MCF7 [2]): Dose-dependent effect
Activity (MCF7 [3]): Active
Activity (MCF7 [4]): Active
Activity (MCF7 [5]): Active
GI50 (CCRF-CEM): 130 nM
GI50 (K562): 270 nM
GI50 [6]: 190 nM
GI50 (SR): 220 nM
GI50 (EKVX): 1050 nM
GI50 (HOP-92): 360 nM
GI50 (NCI-H226): 1170 nM
GI50 (NCI-H23): 1410 nM
GI50 (NCI-H322M): 1590 nM
GI50 (COLO 205): 1190 nM
GI50 (HCC 2998): 1210 nM
GI50 (HCT-116): 250 nM
GI50 (KM12): 780 nM
GI50 (SW-620): 510 nM
GI50 (SF-268): 860 nM
GI50 (SF-539): 1760 nM
GI50 (U-251): 910 nM
GI50 (LOX IMVI): 1020 nM
GI50 (Malme-3M): 1590 nM
GI50 (M14): 570 nM
GI50 (UACC-62): 630 nM
GI50 (IGROV-1): 120 nM
GI50 (OVCAR-4): 580 nM
GI50 (OVCAR-8): 420 nM
GI50 (SK-OV-3): 1560 nM
GI50 (786-0): 700 nM
GI50 (ACHN): 1260 nM
GI50 (RXF 393): 240 nM
GI50 (SN12C): 510 nM
GI50 (UO-31): 160 nM
GI50 (NCI/ADR-RES): 1670 nM
GI50 (MDA-MB-231): 290 nM
GI50 [7]: 1020 nM
GI50 (BT-549): 270 nM
GI50 (T47D): 80 nM
inhibition (Nucleic Acid): 100%
Activity (MCF7 [8]): 3.94%
Activity (MCF7 [9]): 68.99%
